Screens as filed in PubChem.
H9c2 TAG inh: inhibitors of triacylglycerol accumulation. inhibition, % at 12.5 µM. AID 651582. H9c2 cells, Nile Red lipid (TAG) fluorescence; cells loaded with 200 µM oleic acid. 230,000 compounds, 0.66% hits;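 active means pattern-corrected inhibition of lipid staining of at least 50% with the nuclear-stain viability signal not falling by more than 50%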;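 further: 0% = DMSO wells and 100% = triacsin C control wells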
697 NFkB inh: inhibitors of the PMA/ionomycin-induced NF-kB reporter in 697 B cells | 697 B-cell NF-kB luciferase reporter, 16 h | inhibition, % at 4 µM | 330,000 compounds, 0.33% hits | AID 435022; in the data active means inhibition above about 35%
APP transl inh: APP translation inhibition; SH-SY5Y APP 5'UTR-luciferase reporter, luminescence; inhibition, % at 2 µM; 190,000 compounds, 0.82% hits;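 active means inhibition above a set limit, derived from the sample mean plus 3 SD, cut at about 45% in these data; inconclusive means one replicate passes the limit while the other fails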
Jurkat NFkB inh: inhibitors of the PMA/ionomycin-induced NF-kB reporter in Jurkat cells; 330,000 compounds, 0.53% hits; AID 435003; inhibition, % at 4 µM; PMA/ionomycin-induced NF-kB luciferase reporter, luminescence; in the data active means inhibition above about 50%
Hep lipid drop: modulators of hepatic lipid droplet formation | AML12 mouse hepatocytes, oleate lipid droplets, BODIPY imaging | 240,000 compounds, 0.4% hits | inhibition, % at 6.5 µM | AID 1656;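 active means lipid droplet intensity inhibited by at least 50%, with more than 500 cells counted; inconclusive means wells with under 300 cells, treated as cytotoxic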
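Material – AML12 mouse liver cells · Also added – oleate loading, 100 µM · Compound dosing – 6.5 µM single-point dosing · Times – overnight treatment with compound plus oleate · Measured by – fluorescence imaging, 20x objective, two fields per well · Read-out – percent inhibition of filter-corrected integrated lipid droplet intensity per well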
aSyn UTR inh: MLPCN primary screen, SNCA 5' untranslated region | alpha-synuclein 5'UTR reporter, inhibitor activity | AID 1813 | 300,000 compounds, 0.82% hits | inhibition, % (tested at 7.5 µM); in the data active means inhibition above about 60%; inconclusive means no clear call, values can overlap the other calls;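 further: H4 neuroglioblastoma cells stably carrying SNCA 5'UTR luciferase fusion; 0% = DMSO wells and 100% = positive control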
An asterisk follows results filed as active; u = inconclusive; x = no result shown. Shown are actives, neighbours in structure and some others; about 1.9% of the full set was active somewhere.

SMILES	H9c2 TAG inh	697 NFkB inh	APP transl inh	Jurkat NFkB inh	Hep lipid drop	aSyn UTR inh
CCCC(=O)Nc1ccc(C(=O)N/N=C/c2ccc([N+](=O)[O-])o2)cc1	x	-41	96*	-14	27	111*
COc1ccc(O)c(/C=N/NC(=S)Nc2cccc(S(=O)(=O)N(C)C)c2)c1	x	x	60*	x	-14	74*
COc1cccc(C2Nc3ccccc3C(=O)N2Cc2ccccc2)c1 (stereo unspecified)	3	-23	x	-33	x	79*
CCOC(=O)C(C(=O)OCC)C(C(=O)OCC)N1CCOCC1 (stereo unspecified)	99*	-6	2	8	-6	5
Cn1cc(/C=N\NC(=O)C2COc3ccccc3O2)c2ccccc21 (stereo unspecified)	x	4	-4	39	-3	24
Cc1ccc(-c2nnc(Cc3ccc(Cl)cc3)o2)cc1	4	-14	-31	-20	x	-85
CCOc1cc(/C=C(\C#N)c2nc3ccccc3[nH]2)ccc1OC(C)C(=O)O (stereo unspecified)	x	18	x	0	-2	0
COc1ccc(/C=C/C(=O)c2cc(Br)ccc2O)cc1OC	-11	3	-5	14	9	-6
CCOC(=O)C1CCCN(c2ncnc3c2cnn3-c2cccc(C)c2)C1 (stereo unspecified)	x	-72	-10	-1	x	-20
CC(=O)Nc1ccc(NC(=O)CSc2nc3ccccc3nc2N2CCCCC2)cc1	x	-9	x	16	-3	-14
O=C(N/N=C/c1ccc(F)cc1)c1ccc(OCc2ccccc2)cc1	-2	16	x	-4	40	14
COC(=O)CCC(=O)c1oc2ccc(OC)cc2c1N	x	7	64*	-80	2	-62
COc1cc(NC(=O)c2ccc(N)nc2)cc(C(=O)Nc2cccc(C(F)(F)F)c2)c1	34	-37	x	-24	7	-57
CCOC(=O)C1CCCN(C(=O)Cn2ncc3c([nH]c4ccccc43)c2=O)C1 (stereo unspecified)	x	-4	x	13	-10	15
COCCNc1nc(NCCOC)c2sc(-c3ccccc3)cc2n1	13	x	x	x	x	x
CCC(=O)NC(c1cc(Cl)c2ccccc2c1O)C1CC1 (stereo unspecified)	-17	-11	x	7	x	x
Cc1cccc(NC(=O)CSCC(=O)OCc2ccccn2)c1	-10	-15	x	5	x	5
CC(=O)Nc1ccc(Nc2nc(-c3c(C)nc4ccccn34)cs2)cc1	24	-59	x	40	x	87*
CC(C)CN1C(=O)/C(=C/c2c(N3CCc4ccccc4C3)nc3ccccn3c2=O)SC1=S	x	x	x	x	120*	x
Cc1ccc(C(c2cc(Cl)c3cccnc3c2O)N2CCN(C)CC2)cc1 (stereo unspecified)	x	-44	x	33	-9	66*
CCCCC(CC)C(=O)Nc1cc(C(=O)NCc2ccc(C)cc2)ccc1N1CCC2(CC1)CC(c1cccc(Br)c1)=NO2 (stereo unspecified)	41	22	x	4	x	x
CCOc1ccc(S(=O)(=O)Nc2cc(OC)ccc2OC)cc1	x	4	93*	40	-192	81*
Cc1ccc(S(=O)(=O)N2CCOCC2)cc1NC(=O)COC(=O)CNC(=O)c1ccc(Cl)cc1Cl	-8	-3	x	0	4	8
Cc1onc(-c2ccccc2)c1C(=O)NC(=S)NNC(=O)c1ccc(O)cc1O	x	-12	27	12	2	64*
O=C(CCC1CCCC1)Nc1ccc(C(=O)NCc2cccnc2)cc1	0	10	29	-17	-4	72*
SMILES	H9c2 TAG inh	697 NFkB inh	APP transl inh	Jurkat NFkB inh	Hep lipid drop	aSyn UTR inh
CC(C)(C)n1nc(-c2ccc(F)cc2)c2c(N)ncnc21	x	-24	-24	-3	3	71*
Cc1cc(C)cc(Cn2ncc(Cl)c(Cl)c2=O)c1	x	x	58*	x	-2	35
CCOC(=O)c1c(C)nn(-c2ccc(NC(=O)/C=C/C(=O)O)cc2)c1C	-11	33	x	-3	-2	92*
COc1ccc(NC(=O)c2cc3n(n2)C(C(F)(F)F)CC(c2ccc4c(c2)OCO4)N3)cc1OC (stereo unspecified)	x	12	10	4	-13	x
CCCc1cc(=O)n2[nH]cc(-c3ccc(Cl)cc3)c2n1	x	-8	x	-3	-6	71*
Cc1ccc2nc(NC(=O)[C@H](C)N3C(=O)C4CC=CCC4C3=O)sc2c1 (stereo partly specified)	7	1	18	-19	2	63*
Cc1ccc(NC(=O)C(C)SCC(=O)Nc2ccc(F)cc2)cc1S(=O)(=O)N1CCOCC1 (stereo unspecified)	8	-2	x	6	x	2
NNc1nc2sc3c(c2c(=O)n1Cc1ccccc1)CCC3	16	13	x	-19	9	-6
